Measurements as given in ChEMBL document CHEMBL1250511, “Discovery of pyridazinopyridinones as potent and selective p38 mitogen-activated protein kinase inhibitors” (J Med Chem, 2010).

Key:
THP-1 = assay: Antiinflammatory activity in human THP1 cells assessed as inhibition of LPS-induced TNFalpha production after 3 hrs; type: functional, cell-based; conditions: THP-1, 3 h
In short: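 THP-1 cells (1.5 × 10^6/mL in RPMI 1640, 10% heat-inactivated FBS, 30 μM βME) given 3-fold serial DMSO dilutions of compound, then LPS. Incubation 3 h at 37 °C, 5% CO2. Secreted TNFα measured in medium by MSD electrochemiluminescence. Results expressed as percent of control relative to DMSO (HI) and no-LPS (LO) wells.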

[1] = Antiinflammatory activity in human whole blood cells assessed as inhibition of TNF-alpha-induced IL8 production after 16 to 18 hrs; type: functional, cell-based
In short: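 Heparinized blood from healthy, nonmedicated volunteers (final 50% in RPMI 1640/10% human AB serum) was preincubated 1 h at 37 °C, 5% CO2 with ten-point compound titrations. It was then stimulated with TNFα (final 1 nM) overnight (16-18 h). Plasma IL-8 was measured by MSD ECL sandwich immunoassay.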

[2] = target: Mitogen-activated protein kinase 14 (Homo sapiens, UniProt Q16539); assay: Inhibition of p38alpha MAP kinase
[3] = AUC in Sprague-Dawley rat at 2 mg/kg, po; type: ADME, organism-based; parameters: dose 2 mg/kg, route oral; conditions: plasma
[4] = Volume of distribution at steady state in Sprague-Dawley rat at 2 mg/kg, iv; type: ADME, organism-based; parameters: dose 2 mg/kg, route intravenous; conditions: in vivo, read-out: Vdss
In short: (§1)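 Single iv dose of 2.0 mg/kg, formulated in DMSO.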

Rattus norvegicus [5] = assay: Antiinflammatory activity in po dosed Lewis rat assessed as inhibition of LPS-induced TNFalpha production administered 1 hrs prior to LPS challenge after 90 mins
[6] = Oral bioavailability in Sprague-Dawley rat at 2 mg/kg; type: ADME, organism-based; conditions: in vivo
[7] = Clearance in Sprague-Dawley rat at 2 mg/kg, iv; type: ADME, organism-based; parameters: dose 2 mg/kg, route intravenous; conditions: in vivo; in short: as §1
[8] = Half life in Sprague-Dawley rat at 2 mg/kg, iv; type: ADME, organism-based; parameters: dose 2 mg/kg, route intravenous; conditions: in vivo; in short: as §1
Rattus norvegicus [9] = organism: Rattus norvegicus; assay: Antiarthritic activity in Lewis rat assessed as reduction in collagen-induced paw swelling; type: functional
In short: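 Arthritis induced by intradermal porcine type II collagen emulsified 1:1 in incomplete Freund's adjuvant. Animals were grouped at disease onset (10-12 days post-immunization) and dosed orally once daily for 7 days. Paw diameter was measured daily on days 0-7. Area under the paw-swelling curve gave percent inhibition versus vehicle.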

Sequence of Mitogen-activated protein kinase 14 (Q16539 whole entry): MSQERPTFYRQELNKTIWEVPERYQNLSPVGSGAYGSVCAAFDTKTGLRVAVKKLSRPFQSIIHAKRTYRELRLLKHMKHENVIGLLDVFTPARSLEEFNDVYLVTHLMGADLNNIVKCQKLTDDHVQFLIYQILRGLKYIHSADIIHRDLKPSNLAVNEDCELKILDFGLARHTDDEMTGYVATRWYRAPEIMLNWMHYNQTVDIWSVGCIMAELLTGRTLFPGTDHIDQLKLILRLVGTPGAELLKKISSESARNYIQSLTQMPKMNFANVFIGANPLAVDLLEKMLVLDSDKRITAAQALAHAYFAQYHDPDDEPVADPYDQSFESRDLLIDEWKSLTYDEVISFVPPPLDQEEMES

IC50 (THP-1) [nM] | IC50 [1] [nM] | IC50 [2] [nM] | SMILES | further results
235 | 227 | 78 | Cn1c(=O)c(Oc2ccc(F)cc2)cc2cnnc(-c3ccc(F)cc3F)c21 | –
49 | 213 | 6.1 | Cn1c(=O)c(Cc2ccc(F)cc2F)cc2cnnc(-c3ccc(F)cc3F)c21 | –
4.5 | 11.7 | 0.9 | Cn1c(=O)c(Nc2ccc(F)cc2F)cc2cnnc(-c3ccc(F)cc3F)c21 | –
107 | 70.5 | – | Cn1c(=O)c(Oc2ccc(F)cc2F)cc2cnnc(-c3ccc(F)cc3F)c21 | –
982 | > 2500 | – | Cn1c(=O)c(Nc2ncc(F)cc2F)cc2cnnc(-c3ccc(F)cc3F)c21 | –
> 2500 | > 2500 | – | Cn1c(=O)c(Nc2ccc(F)cn2)cc2cnnc(-c3ccc(F)cc3F)c21 | –
1140 | 1240 | 299 | CN(c1ccc(F)cc1)c1cc2cnnc(-c3ccc(F)cc3F)c2n(C)c1=O | –

More lines, now with the values behind:

SMILES | IC50 (THP-1) [nM] | IC50 [1] [nM] | IC50 [2] [nM] | further results
Cc1cnc(C(=O)NC2CC2)cc1-c1cc2cnnc(-c3ccc(F)cc3F)c2n(C)c1=O | 80.5 | 63.3 | 14.5 | –
Cn1c(=O)c(Nc2ccc(F)cc2)cc2cnnc(-c3ccc(F)cc3F)c21 | 13.7 | 61.9 | – | –
Cc1ccc(C(N)=O)cc1-c1cc2cnnc(-c3ccc(F)cc3F)c2n(C)c1=O | 19.3 | 21.3 | 2.7 | –
Cn1c(=O)c(-c2cc(C(=O)NC3CC3)ccc2Cl)cc2cnnc(-c3ccc(F)cc3F)c21 | 6.3 | 8.3 | 2.6 | –
CNC(=O)c1ccc(C)c(-c2cc3cnnc(-c4ccc(F)cc4F)c3n(C)c2=O)c1 | 24.3 | 30 | – | –
Cc1ccc(C(=O)O)cc1-c1cc2cnnc(-c3ccc(F)cc3F)c2n(C)c1=O | > 2500 | > 2500 | > 1000 | –
Cn1c(=O)c(Cc2ccc(F)cc2)cc2cnnc(-c3ccc(F)cc3F)c21 | 197 | 697 | 55.8 | –
Cc1ccc(C(=O)NC2CC2)cc1-c1cc2cnnc(-c3ccc(F)cc3F)c2n(C)c1=O | 2.1 | 1.8 | 2.7 | AUC [3]: 7630 ng·h/mL; Vd [4]: 1.04 L/kg; ED50 (Rattus norvegicus [5]): 0.06 mg/kg; bioavailability [6]: 86%; clearance [7]: 3.83 mL/min/kg; half-life [8]: 3.06 h; ED50 (Rattus norvegicus [9]): 0.03 mg/kg
Cc1ccc(C(=O)NC2(C)CC2)cc1-c1cc2cnnc(-c3ccc(F)cc3F)c2n(C)c1=O | 14.5 | 27.4 | 3.1 | –
Cc1c(F)cc(C(=O)NC2CC2)cc1-c1cc2cnnc(-c3ccc(F)cc3F)c2n(C)c1=O | 1.1 | 1.6 | 1.4 | AUC [3]: 6740 ng·h/mL; Vd [4]: 1.19 L/kg; bioavailability [6]: 55%; half-life [8]: 4.66 h
